Experimental data published in ChEMBL document CHEMBL1165910, “Synthesis and biological evaluation of new [1,2,4]triazino[5,6-b]indol-3-ylthio-1,3,5-triazines and [1,2,4]triazino[5,6-b]indol-3-ylthio-pyrimidines against Leishmania donovani” (Eur J Med Chem, 2010).
Converted amounts (≈) assume the structure as drawn. The source made the active and inactive calls. The calls are words filed in the database; no cut-off is given here.

Columns and labels:
[1] = system: Leishmania donovani; assay: Antileishmanial activity against Leishmania donovani MHOM/IN/Dd8 promastigote carrying firefly luciferase gene infected in mouse J774A1 cells assessed as relative luminescence unit at 40 ug/mL after 72 hrs; type: functional; settings: for inhibition at 40 µg/mL: MHOM/IN/Dd8, J774.A1, 72 h; for inhibition: J774.A1
[2] = system: Leishmania donovani; assay: Antileishmanial activity against Leishmania donovani (MHOM/IN/Dd8) amastigote infected in mouse J774 cells assessed as after 72 hrs by luminometry; type: functional, organism-based; settings: for IC50: MHOM/IN/Dd8, J774, 72 h
Method in brief: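 J774 macrophages were seeded at 1.5 × 10^4 cells/well in RPMI-1640 with 10% foetal calf serum at 37 °C under CO2. After 24 h, medium was replaced with medium containing luciferase-transfected stationary-phase promastigotes (2.25 × 10^5/well). Test material at 0.25–10 in complete medium was then added for 72 h at 37 °C. Wells were given PBS plus Steady-Glo and read by luminometer; inhibition was calculated against untreated infected controls.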

[3] = system: J774.A1; assay: (§1) Selectivity index, ratio of CC50 for mouse J774A1 cells to IC50 for IC50 Leishmania donovani MHOM/IN/Dd8; type: functional
[4] = system: Leishmania donovani; assay: Antileishmanial activity against Leishmania donovani MHOM/IN/Dd8 promastigote carrying firefly luciferase gene infected in mouse J774A1 cells assessed as relative luminescence unit at 940 ug/mL after 72 hrs; type: functional, organism-based; settings: J774.A1
[5] = Cytotoxicity against mouse J774A1 cells after 72 hrs by MTT assay; type: cell-based, J774.A1
Method in brief: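 J774A.1 cells were grown in RPMI with 10% foetal calf serum and 40 µg/mL gentamycin. Exponentially growing cells (1 × 10^4/well) received compound dilutions, made from DMSO stock in complete medium, for 72 h at 37 °C in humidified CO2/air. MTT (5 mg/mL in PBS) was added for 2 h, supernatant removed and formazan dissolved in DMSO. A544 was read, and CC50 (50% viability reduction versus medium-only cells) was estimated by template.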

[6] = system: Leishmania donovani; assay: Antileishmanial activity against Leishmania donovani MHOM/IN/Dd8 promastigote carrying firefly luciferase gene infected in mouse J774A1 cells assessed as relative luminescence unit at 0.5 ug/mL after 72 hrs; type: functional; settings: MHOM/IN/Dd8, J774.A1, 72 h
[7] = as §1; type: functional, J774.A1
[8] = system: Leishmania donovani; assay: Antileishmanial activity against Leishmania donovani (MHOM/IN/Dd8) amastigote infected in mouse J774 cells assessed as after 72 hrs by luminometry at 40 ug/ml; type: functional, organism-based

Compound	inhibition at 40 µg/mL [1]	CC50 at 72 h [5]	MIC ([2]; MHOM/IN/Dd8, 72 h)	IC50 [2]	Ratio CC50/IC50 [7]	also measured
CN(C)CCNc1nc(NCCN(C)C)nc(Sc2nnc3c4ccccc4n(C)c3n2)n1	68.5%	–	–	–	–	–
D-Gluconic acid,2,4:2',4'-O-[oxybis-(oxidostibylidyne)]bis-,trisodium salt, nonahydrate	–	–	–	–	–	MIC [2]: 164 µM; Ratio CC50/IC50 [3]: 5.53; inhibition [4]: 40%
N=C(N)c1ccc(OCCCCCOc2ccc(C(=N)N)cc2)cc1 [PENTAMIDINE]	–	52.8 µM	> 169 µM	20.4 µM	–	inhibition at 0.5 µg/mL [6]: 85%
Cc1cc(Sc2nnc3c4ccccc4n(C)c3n2)nc(NC(C)C)n1	99.2%	109 µM	93.8 µM (≈ 34.3 µg/mL)	29.6 µM	3.66	–
Cc1cc(Sc2nnc3c4ccccc4n(C)c3n2)nc(NCCN2CCOCC2)n1	51.1%	–	–	–	–	–
Cn1c2ccccc2c2nnc(Sc3nc(NCCCN4CCOCC4)nc(NCCCN4CCOCC4)n3)nc21	–	–	–	–	–	inhibition [1]: inactive
CCCCNc1nc(C)cc(Sc2nnc3c4ccccc4n(C)c3n2)n1	99.7%	88.4 µM	110 µM (≈ 41.8 µg/mL)	18.3 µM	4.82	–
Cn1c2ccccc2c2nnc(Sc3nc(N4CCOCC4)nc(N4CCOCC4)n3)nc21	43.1%	–	–	–	–	–
CN1CCN(c2nc(Sc3nnc4c5ccccc5n(C)c4n3)nc(N3CCN(C)CC3)n2)CC1	–	–	–	–	–	inhibition [1]: inactive
CCCCNc1nc(NCCCC)nc(Sc2nnc3c4ccccc4n(C)c3n2)n1	93.2%	17.1 µM	–	–	–	Activity [8]: inactive; Ratio CC50/IC50 [3]: inactive
Cn1c2ccccc2c2nnc(Sc3nc(N4CCCCC4)nc(N4CCCCC4)n3)nc21	75.6%	227 µM	20.5 µM (≈ 9.48 µg/mL)	4.01 µM	56.61	–
Cc1cc(Sc2nnc3c4ccccc4n(C)c3n2)nc(N2CCN(C)CC2)n1	99.9%	29.2 µM	68.7 µM (≈ 27.9 µg/mL)	57.8 µM	0.5	–
Cn1c2ccccc2c2nnc(Sc3nc(NC(C)(C)C)nc(NC(C)(C)C)n3)nc21	97.4%	–	–	–	–	Activity [8]: inactive; Ratio CC50/IC50 [3]: inactive
Cc1cc(Sc2nnc3c4ccccc4n(C)c3n2)nc(N2CCCCC2)n1	99.3%	173 µM	139 µM (≈ 54.3 µg/mL)	25.7 µM	6.74	–
Cc1cc(Sc2nnc3c4ccccc4n(C)c3n2)nc(N2CCOCC2)n1	–	–	–	–	–	inhibition [1]: inactive
CCN1CCN(c2nc(C)cc(Sc3nnc4c5ccccc5n(C)c4n3)n2)CC1	100%	28.1 µM	90.8 µM (≈ 38.2 µg/mL)	26.3 µM	1.06	–
Cc1cc(Sc2nnc3c4ccccc4n(C)c3n2)nc(NC(C)(C)C)n1	66.7%	–	–	–	–	–
Cn1c2ccccc2c2nnc(Sc3nc(NCCN4CCOCC4)nc(NCCN4CCOCC4)n3)nc21	77.1%	–	–	–	–	Activity [8]: inactive; Ratio CC50/IC50 [3]: inactive
CCN(CC)CCNc1nc(C)cc(Sc2nnc3c4ccccc4n(C)c3n2)n1	99.9%	–	–	–	–	Activity [8]: inactive; Ratio CC50/IC50 [3]: inactive
CC(C)Nc1nc(NC(C)C)nc(Sc2nnc3c4ccccc4n(C)c3n2)n1	99.3%	64.5 µM	90.5 µM (≈ 37.1 µg/mL)	17.4 µM	3.71	–
Cc1cc(Sc2nnc3c4ccccc4n(C)c3n2)nc(NCCN(C)C)n1	100%	–	–	–	–	Activity [8]: inactive; Ratio CC50/IC50 [3]: inactive
CCN(CC)CCNc1nc(NCCN(CC)CC)nc(Sc2nnc3c4ccccc4n(C)c3n2)n1	49.3%	–	–	–	–	–
Cc1cc(Sc2nnc3c4ccccc4n(C)c3n2)nc(NCCCN2CCOCC2)n1	95.1%	–	–	–	–	Activity [8]: inactive; Ratio CC50/IC50 [3]: inactive
CCN1CCN(c2nc(Sc3nnc4c5ccccc5n(C)c4n3)nc(N3CCN(CC)CC3)n2)CC1	100%	93.2 µM	26.6 µM (≈ 13.8 µg/mL)	15.5 µM	6	–
